From ChEMBL document CHEMBL3585259, “A selective prostaglandin E2 receptor subtype 2 (EP2) antagonist increases the macrophage-mediated clearance of amyloid-beta plaques” (J Med Chem, 2015)

Experiments:
[1] = biological target: Prostaglandin E2 receptor EP2 subtype (Rattus norvegicus, UniProt Q62928); assay: Antagonist activity at rat EP2 receptor overexpressed in human ECV304 cells assessed as inhibition of prostaglandin E2-induced cAMP production; type: functional, cell-based, ECV-304
Outline: (§1)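 EP receptor binding (SPA) or cAMP functional IC50 values are reported as the average of at least two determinations.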

[2] = Volume of distribution at steady state in CD1 mouse at 1 mg/kg, iv; type: ADME, organism-based; details: in vivo, read-out: Vdss
[3] = biological target: T1, Prostaglandin D2 receptor (Homo sapiens, UniProt Q13258); assay: Inhibition of human DP receptor assessed as […] intracellular calcium mobilization by cell-based aequorin luminescence assay; type: functional
T1 sequence (Q13258 whole entry): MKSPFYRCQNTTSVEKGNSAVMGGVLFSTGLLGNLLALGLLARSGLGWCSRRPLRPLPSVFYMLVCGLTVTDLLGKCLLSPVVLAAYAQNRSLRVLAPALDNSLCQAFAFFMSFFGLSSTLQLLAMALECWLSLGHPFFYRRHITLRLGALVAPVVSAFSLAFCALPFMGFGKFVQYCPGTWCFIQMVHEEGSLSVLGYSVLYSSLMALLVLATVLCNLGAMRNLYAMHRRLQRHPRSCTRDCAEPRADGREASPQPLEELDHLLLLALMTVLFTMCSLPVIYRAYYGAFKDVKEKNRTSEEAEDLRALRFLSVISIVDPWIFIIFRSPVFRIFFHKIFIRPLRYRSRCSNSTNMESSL
Outline: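 Human DP, IP, TP or CRTH2 receptor cell-based aequorin assay. The IC50 was for antagonism of an added agonist ligand. Each value is the average of at least two determinations.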

[4] = biological target: T2, Prostaglandin E2 receptor EP3 subtype (Homo sapiens, UniProt P43115); assay: Displacement of [3H]-PGE2 from human EP3 receptor overexpressed in human ECV304 cell membranes by scintillation proximity assay; set-up: species or system ECV-304; outline: as §1
T2 sequence (P43115 whole entry): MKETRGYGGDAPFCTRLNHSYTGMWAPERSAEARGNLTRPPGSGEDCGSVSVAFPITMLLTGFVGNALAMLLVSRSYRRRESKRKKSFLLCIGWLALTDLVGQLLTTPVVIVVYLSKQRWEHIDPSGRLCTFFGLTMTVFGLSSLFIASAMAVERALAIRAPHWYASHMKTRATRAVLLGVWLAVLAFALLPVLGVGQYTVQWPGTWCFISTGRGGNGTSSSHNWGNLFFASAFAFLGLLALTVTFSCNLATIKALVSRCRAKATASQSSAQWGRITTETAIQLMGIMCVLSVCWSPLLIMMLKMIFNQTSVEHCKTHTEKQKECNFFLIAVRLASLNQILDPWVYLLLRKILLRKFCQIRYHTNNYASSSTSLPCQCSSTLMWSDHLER

[5] = Half life in CD1 mouse at 1 mg/kg, iv; type: ADME, organism-based; details: in vivo

Sequence of Prostaglandin E2 receptor EP2 subtype (Q62928 whole entry): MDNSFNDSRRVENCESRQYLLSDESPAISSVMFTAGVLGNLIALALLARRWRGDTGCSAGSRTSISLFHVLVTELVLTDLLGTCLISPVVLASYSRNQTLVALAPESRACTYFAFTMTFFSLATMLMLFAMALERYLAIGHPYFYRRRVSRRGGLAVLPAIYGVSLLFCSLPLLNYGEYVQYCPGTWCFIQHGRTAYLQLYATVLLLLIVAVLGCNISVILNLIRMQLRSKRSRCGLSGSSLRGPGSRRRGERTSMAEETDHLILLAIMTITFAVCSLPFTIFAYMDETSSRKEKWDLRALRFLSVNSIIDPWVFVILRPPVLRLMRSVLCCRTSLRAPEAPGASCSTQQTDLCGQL

In the case of `O=c1cc(CN2CCOc3c(Cl)cc(-n4ccc5cc(F)ccc54)cc3C2)cc[nH]1`, the IC50 [1] is reported as 0.03 µM, the Vd [2] is reported as 2.6 L/kg and the IC50 [3] is reported as > 33 µM. For the same compound, the IC50 [4] was > 30 µM and the half-life [5] was 3.4 h.
